Assay results taken from ChEMBL document CHEMBL1806447, “Semi-synthesis and antitumor activity of 6-isomers of 5, 8-O-dimethyl acylshikonin derivatives” (Eur J Med Chem, 2011).
pIC50: −log10 of the molar value.

Experiments:
[1] = system: MDA-MB-231; assay: Antitumor activity against human MDA-MB-231 cells after 24 hrs by MTT assay; assay type: functional, cell-based; settings: MDA-MB-231, 24 h
Procedure, shortened: (§1)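 Seeded at 5.0 × 10⁴ cells/mL and cultured 24 h, then exposed 24 h to serial dilutions made from a DMSO solution. MTT (5 mg/mL) added for 4 h, formazan dissolved in DMSO, A570 read. IC50 taken by linear regression of concentration-response curves; mean of at least three independent experiments.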

[2] = Cytotoxicity against human HSF cells after 24 hrs by MTT assay; assay type: cell-based; procedure, shortened: as §1
[3] = system: MCF7; assay: Antitumor activity against human MCF7 cells after 24 hrs by MTT assay; assay type: functional, cell-based; settings: MCF7, 24 h; procedure, shortened: as §1
[4] = system: CNE; assay: Antitumor activity against human CNE cells after 24 hrs by MTT assay; assay type: functional, cell-based; procedure, shortened: as §1
[5] = system: L929; assay: Cytotoxicity against mouse L929 cells after 24 hrs by MTT assay; assay type: cell-based; settings: L929, 24 h; procedure, shortened: as §1
[6] = system: K562; assay: Antitumor activity against human K562 cells after 24 hrs by MTT assay; assay type: functional, cell-based; settings: K562, 24 h; procedure, shortened: as §1
[7] = system: HCT-15; assay: Antitumor activity against human HCT15 cells after 24 hrs by MTT assay; assay type: functional, cell-based; settings: HCT-15, 24 h; procedure, shortened: as §1
[8] = system: CCRF S-180; assay: Antitumor activity against mouse S180 cells xenografted in KM mouse assessed as decrease in tumor weight at 25 mg/kg, ip administered qd for 9 days measured on 10th day (reference value: 2.07+/- 0.42g); assay type: functional; settings: route intraperitoneal
Procedure, shortened: (§2)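 S-180 sarcoma cells (2 × 10⁶ in 0.2 ml saline) injected subcutaneously at the femur of male SPF KM mice, seven weeks old, 18–22 g; groups of 10. Dosing began 24 h later, i.p. once daily for 9 days, in 0.5% DMSO/1% Tween 80 diluted with saline; controls received vehicle. Body weight followed; tumors excised and weighed on day 10. Inhibition = (control − treated mean tumor weight)/control × 100%.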

[9] = system: Mus musculus; assay: Toxicity in KM mouse harboring mouse S180 cells xenograft assessed as body weight change at 25 mg/kg, ip administered qd for 9 days measured on 10th day (reference value: +39.1%); assay type: organism-based, CCRF S-180; design: dose 25 mg/kg, route intraperitoneal; settings: in vivo, 216 h; procedure, shortened: as §2
[10] = system: CCRF S-180; assay: Antitumor activity against mouse S180 cells xenografted in KM mouse assessed as tumor weight inhibition rate at 25 mg/kg, ip administered qd for 9 days measured on 10th day; assay type: functional; settings: CCRF S-180, ip, 216 h, route intraperitoneal; procedure, shortened: as §2

| Structure (SMILES) | pIC50 [1] | pIC50 [2] | pIC50 [3] | other results |
| --- | --- | --- | --- | --- |
| CCCC(=O)O[C@H](CC=C(C)C)c1cc(OC)c2c(c1OC)C(=O)C=CC2=O | 5.37 | 4.06 | 5.29 |  |
| COc1ccc(C(=O)O[C@H](CC=C(C)C)c2cc(OC)c3c(c2OC)C(=O)C=CC3=O)cc1 | 5.85 | 4.05 | 5.08 |  |
| COc1cc([C@@H](CC=C(C)C)OC(=O)c2ccncc2)c(OC)c2c1C(=O)C=CC2=O | 5.92 | < 4.00 | 5.20 |  |
| C/C=C/C(=O)O[C@H](CC=C(C)C)c1cc(OC)c2c(c1OC)C(=O)C=CC2=O | 5.82 | 4.13 | 5.48 |  |
| CCC(C)C(=O)O[C@H](CC=C(C)C)c1cc(OC)c2c(c1OC)C(=O)C=CC2=O (stereo partly specified) | 5.23 | 4.03 | 5.35 |  |
| COc1cc([C@@H](CC=C(C)C)OC(=O)C2CCCO2)c(OC)c2c1C(=O)C=CC2=O (stereo partly specified) | 6.22 | < 4.00 | 5.60 | pIC50 [4]: 4.69; pIC50 [5]: < 4.00; pIC50 [6]: 4.95; pIC50 [7]: 4.73 |
| COc1cc([C@H](O)CC=C(C)C)c(OC)c2c1C(=O)C=CC2=O | 5.39 | 4.10 | 5.04 |  |
| COc1ccc(OC)c2c1C(=O)C=C([C@@H](CC=C(C)C)OC(C)=O)C2=O | 5.14 |  |  | pIC50 [4]: 4.64; pIC50 [5]: < 4.00; pIC50 [7]: 4.53 |
| COc1cc([C@@H](CC=C(C)C)OC(=O)CCc2ccccc2)c(OC)c2c1C(=O)C=CC2=O | 5.43 | < 4.00 | 5.23 |  |
| COc1cc([C@@H](CC=C(C)C)OC(=O)c2ccccc2)c(OC)c2c1C(=O)C=CC2=O | 5.66 | < 4.00 | 5.17 |  |
| COc1cc([C@@H](CC=C(C)C)OC(=O)c2ccc([N+](=O)[O-])cc2)c(OC)c2c1C(=O)C=CC2=O | 4.77 | < 4.00 | 4.82 |  |
| COc1ccc(CC(=O)O[C@H](CC=C(C)C)c2cc(OC)c3c(c2OC)C(=O)C=CC3=O)cc1 | 5.64 | < 4.00 | 5.26 |  |
| COc1cc([C@@H](CC=C(C)C)OC(=O)/C=C/c2ccccc2)c(OC)c2c1C(=O)C=CC2=O | 5.62 | < 4.00 | 5.41 |  |
| O=c1[nH]cc(F)c(=O)[nH]1 [FLUOROURACIL] |  |  |  | Activity [8]: 1.11 g; Activity [9]: 34.7%; inhibition in vivo at 25 mg/kg [10]: 46.5% |
| COc1ccccc1C(=O)O[C@H](CC=C(C)C)c1cc(OC)c2c(c1OC)C(=O)C=CC2=O | 5.36 | < 4.00 | 4.67 |  |
| COc1cc([C@@H](CC=C(C)C)OC(=O)c2ccoc2)c(OC)c2c1C(=O)C=CC2=O | 6.40 | < 4.00 | 5.89 |  |
| COc1ccc(OC)c2c1C(=O)C=C([C@@H](CC=C(C)C)OC(=O)C1CCCO1)C2=O (stereo partly specified) | 5.68 |  |  | pIC50 [4]: 4.78; pIC50 [5]: < 4.00; pIC50 [7]: 4.90 |
| COc1cc([C@@H](CC=C(C)C)OC(=O)C(C)C)c(OC)c2c1C(=O)C=CC2=O | 5.55 | 4.16 | 5.43 |  |
| COc1cc([C@@H](CC=C(C)C)OC(=O)c2ccco2)c(OC)c2c1C(=O)C=CC2=O | 5.89 | < 4.00 | 5.57 |  |
| COc1ccc(/C=C/C(=O)O[C@H](CC=C(C)C)c2cc(OC)c3c(c2OC)C(=O)C=CC3=O)cc1OC | 5.30 | < 4.00 | 5.11 |  |
| COc1cc([C@@H](CC=C(C)C)OC(C)=O)c(OC)c2c1C(=O)C=CC2=O | 5.47 | < 4.00 | 5.31 | pIC50 [4]: 4.24; pIC50 [5]: < 4.00; pIC50 [6]: 4.82; pIC50 [7]: 4.71 |
| CCC(=O)O[C@H](CC=C(C)C)c1cc(OC)c2c(c1OC)C(=O)C=CC2=O | 5.60 | 4.10 | 5.21 |  |
| COc1cc([C@@H](CC=C(C)C)OC(=O)c2cccnc2)c(OC)c2c1C(=O)C=CC2=O | 5.22 | 4.04 | 4.76 |  |
| COc1cc([C@@H](CC=C(C)C)OC(=O)C2CCOC2)c(OC)c2c1C(=O)C=CC2=O (stereo partly specified) | 6.70 | 4.16 | 5.96 |  |
| CC(C)=CC[C@@H](O)C1=CC(=O)c2c(O)ccc(O)c2C1=O [SHIKONIN] | 5.18 |  |  | pIC50 [4]: 6.15; pIC50 [5]: 5.49; pIC50 [7]: 5.14 |
